Hits are enriched below; roughly 4.8% of the tested compounds scored in any of these assays.
Efflux pump inh = inhibitors of Candida efflux pumps in yeast, primary screen, S. cerevisiae, Nile Red, multiplex; S. cerevisiae Candida pump triplex; inhibition, % at 10 µM; actives 0.44% (n = 330,000); AID 485275, 2010;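 active means plate passing quality check with inhibition over a set limit, or well fluorescence over plate mean plus 4 SD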;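 further: Nile Red retained in pooled yeast measured as flow cytometry median fluorescence; higher means more Nile Red kept so more efflux inhibition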
CSC inhib = cancer stem cell viability inhibitors, primary screen, luminescence | inhibition, % at 7.5 µM | AID 2717, 2010 | actives 1.1% (n = 300,000) | cancer stem cell-like cells viability; in the data active means inhibition above about 75%; inconclusive means no clear call, values can overlap the other calls; tested in HMLE shEcad cells
SUMO Mot1 rescue = yeast Mot1-301 growth rescue at high temperature, primary screen, SUMOylation pathway inhibitor project, S. cerevisiae, ATP luminescence, 38.5C; AID 2716, 2010; actives 1% (n = 320,000); growth rescue, % at 18.8 µM; S. cerevisiae Mot1-301 growth rescue; percent above DMSO median, 100 means doubled;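 active means every valid replicate shows activation above 250% relative to neutral control wells; inactive means the rest, any valid replicate at or below 250%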
T cruzi repl = inhibitors of intracellular T. cruzi growth, primary screen, luminescence, NIH3T3 host cells; T. cruzi beta-gal in NIH3T3, 90 h; inhibition, % (test concentration not listed); actives 1.4% (n = 300,000); AID 1885, 2009;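 active means mean inhibition across valid replicates above about 55%, limit read from the data; inconclusive means mean below that limit but half or more replicates reach it; inactive means mean below it, under half of replicates reach it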;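 further: signal also drops with host cell toxicity which is not excluded here; higher percent means less beta-gal luminescence so fewer parasites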
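assay system = mouse NIH/3T3 fibroblasts infected with β-gal-expressing T. cruzi Tulahuen C4 | input = 5,000 NIH/3T3 host cells per well | buffer or medium = DMEM plus 2% FBS | timing = 3 h host attachment, then at least 90 h co-culture | measured by = GalScreen luminescence, 60 min | evaluation = luminescence reflecting intracellular parasite burden, expressed as percent inhibition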
WT yeast gro inh = growth inhibition of WT strain, primary screen, mitochondrial fusion inhibitor project, WT and mutant strains, chemical genetic. inhibition, % at 10 µM. AID 1362, 2008. actives 2.1% (n = 190,000). mitochondrial fusion phenotypic screen; in the data active means inhibition above about 58%; tested in S. cerevisiae
Beta apoptosis = inhibitors of cytokine-induced beta cell apoptosis, primary screen, luminescence; actives 0.8% (n = 300,000); protection from apoptosis, % (test concentration not listed); INS-1E cytokine-induced death, ATP luminescence, 48 h; percent of positive-control rescue, neutral wells zero;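 active means Every replicate reaches about 75%, or at least half do and their mean reaches it too, limit read from the data; inconclusive means At least half of replicates reach the limit but their mean does not; inactive means Under half of replicates reach the limit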;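 further: higher means more ATP so stronger rescue from cytokine killing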
Large screens that a line does not name were inactive.

O=C(NC1CCCC1)c1cc(=O)[nH]c2ccccc12	none (no result: WT yeast gro inh)
O=C(Cc1c[nH]c2ccccc12)NCc1ccc(Cl)cc1Cl	none
CSCC[C@H](NC(=O)[C@H](Cc1ccccc1)n1c(=O)[nH]c2ccccc2c1=O)C(=O)N1CCC(C(=O)O)CC1	none (no result: WT yeast gro inh)
CCOc1ccccc1C(=O)N(Cc1sccc1C)C1CCS(=O)(=O)C1 (stereo unspecified)	none (no result: WT yeast gro inh)
CC1CCCN(C(=O)C2CC(=O)N(c3ccc(Cl)cc3)C2)C1 (stereo unspecified)	none (no result: WT yeast gro inh)
CCc1c(C2(O)CCCCC2)[nH]c2ncccc12	none (no result: T cruzi repl, WT yeast gro inh)
CCN1CCCc2cc(CN(CCN3CCOCC3)C(=S)Nc3cccc(C)c3)ccc21	T cruzi repl 61
COc1ccc(C2(C(=O)Nc3ccc(C)c(C)c3)CCOCC2)cc1	none
Cc1cccc(Cn2c(Cc3ccccc3)nc3ccccc32)c1	WT yeast gro inh 72 (no result: CSC inhib)
O=C(Nc1ccccc1)OC1CC2CC1C1CCCC21 (stereo unspecified)	WT yeast gro inh 80.4
Cc1cc(C)cc(NC(=O)COC(=O)c2ccc3c(c2)OCCO3)c1	none (no result: CSC inhib, T cruzi repl, WT yeast gro inh)
CCC(=O)C1=C(O)C(c2cccc(Oc3ccccc3)c2)CCC1=O (stereo unspecified)	WT yeast gro inh 63
N#Cc1cc(O)c(-n2nnc3ccccc32)cc1C#N	none (no result: Beta apoptosis)
CCOC(=O)Nc1ccc2nc(Sc3ccc(Cl)cc3)sc2c1	CSC inhib 85 (no result: WT yeast gro inh)
COc1cc(/C=N/NC(N)=S)ccc1OCc1ccc(C)cc1	CSC inhib 76, T cruzi repl 58
Oc1ccc(C23CC4CC(CC(C4)C2)C3)cc1O	SUMO Mot1 rescue 648 (no result: WT yeast gro inh)
Cn1nnc(-c2ccc(OCc3ccccc3F)cc2)n1	none
CC(CCC(C)C(C)(C)C)[C@@H]1CC[C@H]2C3C[C@H](OS(O)(=S)=S)[C@H]4C[C@H](OS(O)(=S)=S)[C@@H](OS(O)(=S)=S)C[C@]4(C)[C@H]3CC[C@]12C (stereo partly specified) (tested in a mixture with another compound)	Efflux pump inh 2.1, CSC inhib 98.4, SUMO Mot1 rescue active (no result: T cruzi repl, WT yeast gro inh)
S=C(NCc1ccco1)Nc1cc(-c2ccccc2)[nH]n1	WT yeast gro inh 64 (no result: CSC inhib)
COc1ccc(CCNC(=O)C2CCN(S(=O)(=O)N3CCCCC3)CC2)cc1OC	none
COc1cc2nc(NCCCN3CCN(C)CC3)n3nc(-c4ccccc4)nc3c2cc1OC	T cruzi repl 62.3
COc1cc(/C=N/NC(=O)COc2ccc([N+](=O)[O-])cc2)ccc1OCC(=O)N1CCOCC1	none (no result: CSC inhib, WT yeast gro inh)
O=C(COC(=O)c1ccc([N+](=O)[O-])s1)Nc1ncc(C(F)(F)F)cc1Cl	WT yeast gro inh 82
O=C(COC(=O)CC(c1ccccc1)c1ccccc1)NCc1ccc(Cl)cc1	WT yeast gro inh 63.4
CC1(C(=O)OCC(=O)Nc2ccc(C(N)=O)cc2)CC1(Cl)Cl (stereo unspecified)	none
O=C(N/N=C\C=C\c1ccco1)c1cc(-c2ccc3ccccc3c2)n[nH]1	SUMO Mot1 rescue 593.7
COc1cc(-c2nc3ccc(C)cn3c2NCc2ccccc2)ccc1-c1cccc(Cl)c1	Beta apoptosis 102.0 (no result: T cruzi repl, WT yeast gro inh)
CC(=O)c1ccc(OCC(O)COc2ccc(C(C)=O)cc2)cc1	none
COc1ccc(C2N(c3ccc(Cl)cc3)N=C(C(C)=O)N(C)N2C(C)=O)cc1 (stereo unspecified)	WT yeast gro inh 66.9
COc1cccc(/C=N\NC(=O)c2ccc(Cn3cc(Br)c([N+](=O)[O-])n3)o2)c1O	T cruzi repl 64, Beta apoptosis 96
CC(NC(=O)c1cc(S(=O)(=O)N(C)C)ccc1Cl)c1ccc(-n2ccnc2)cc1 (stereo unspecified)	none (no result: WT yeast gro inh)
CCC(C)Sc1ccc(-c2nc3ccccn3c2NCc2ccccc2)cc1OC (stereo unspecified)	none (no result: T cruzi repl, WT yeast gro inh)
C=C[C@@H]1c2cccc(C)c2N(S(=O)(=O)c2ccc(C)cc2)[C@H](c2ccccc2)C1(C#N)S(=O)(=O)c1ccccc1 (stereo partly specified)	none (no result: CSC inhib, T cruzi repl, WT yeast gro inh)
O=C(/C=C/c1ccc2c(c1)OCO2)Nc1ccc(Cl)cn1	CSC inhib 88
Cc1nnc2c3ccccc3c(Cl)nn12	none
COc1ccccc1OCC(=O)N1CCC2(CC1)CC(=O)c1ccccc1O2	none (no result: WT yeast gro inh)
Cc1cccc(NC(=S)N2CCn3cccc3C2c2cccnc2)c1 (stereo unspecified)	none
Cc1[nH]c(C)c(S(=O)(=O)N2CCCCC2)c1C(=O)N1CCCCC1	none (no result: WT yeast gro inh, Beta apoptosis)
O=C(CSCc1ccccc1Br)NNC(=S)NCc1ccco1	none (no result: WT yeast gro inh)
CCn1cc(CN2CCC(n3nccc3NC(=O)c3cccc(F)c3)CC2)cn1	none (no result: WT yeast gro inh, Beta apoptosis)

From PubChem
